# Test results as given in ChEMBL document CHEMBL4513216, “Probing the Open Global Health Chemical Diversity Library for Multistage-Active Starting Points for Next-Generation Antimalarials” (ACS Infect Dis, 2020).
# Assay: Toxicity liver stage against HepG2, at 10uM
# Type: cell-based
# Design: test concentration 10 uM, cell line HepG2-A16-CD81EGFP
# Conditions: human, HepG2-A16-CD81EGFP cells; read-out: INHIBITION
# Method in brief: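 Uninfected HepG2-A16-CD81EGFP cells, 3 × 10^3 per well, 1536-well, plated on prespotted compound at 10 μM final, parasite-free screening media added to match infected plates; puromycin 10 μM positive, DMSO 0.5% negative; run in parallel with 48 h PbLuc assay at 37 °C, 5% CO2; viability by CellTiter-Glo luminescence, normalized to controls.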
row,Compound,cytotoxicity at 10 µM [%]
1,CC(=O)N1CCC(NC2(Cc3cc(C(C)(C)O)on3)COC2)CC1,-1.09
2,FC(F)(F)c1ccc(-c2c[nH]c([C@@H]3COCCN3)n2)cc1,1.05
3,COCCn1c(-c2cccc(OC)c2)cnc1NC(=O)NC1CCCC1,12.3
4,Cc1nn(C)cc1CN1CCCCCC1c1ccc(Cl)cc1 (stereo not given),4.93
5,CCC(C)CNC(=O)[C@@H]1CCCN1c1nccc(Nc2ccccc2)n1 (stereo not given in full),3.57
6,Cn1nc(CNC(=O)C2CCCCC2)cc1C1CC1,-4.56
7,O=C1[C@H]2CN(S(=O)(=O)c3cccs3)C[C@H]2CN1CC1CC1,2
8,O=C(NC1CC1)N1Cc2[nH]nc(COCC3CC3)c2C1,13.6
9,Fc1cccnc1N1CCC2(CNCCC2(F)F)C1 (stereo not given),-7.15
10,O=S(=O)(C1CC1)N1CCc2ncc(Cn3cncn3)n2CC1,3.62
11,COc1ncnc2c1CCN(c1cccc(F)c1)CC2,10.7
12,COCCO[C@H]1CCN(c2ccc(C)nn2)[C@H]1Cc1cnn(C)c1,2.5
13,CC(C)CCN1C2(CCN(c3ncccn3)C2)c2ccccc2S1(=O)=O (stereo not given),1.35
14,COCCN1C[C@@H](C)[C@@]2(COCCN(C(=O)c3ccoc3)C2)C1,7.4
15,Cc1ccc(C)c(-c2[nH]c3ccccc3c2C(=O)O)c1,1.55
16,CC(C)C(NC(=O)N1CCN(c2ccc(Cl)cc2)CC1)C(=O)NC1CC1 (stereo not given),23.6
17,O=C(NCc1ccco1)[C@H]1C[C@H]2OCC[C@H]2N(C(=O)c2ccco2)C1,2.79
18,Cc1nocc1C(=O)N1CCc2c(CN(C)C(C)C)n[nH]c2C1,-12.3
19,Cc1ccc(CC(=O)N2Cc3nccn3CC(Cn3cccn3)C2)cc1 (stereo not given),-10.5
20,COc1cccc(CNCc2ccc(F)c(Cl)c2)c1O,-13.7
21,Cc1ccc(CN2CCOCC2c2[nH]ncc2C)cn1 (stereo not given),4.52
22,Cc1cccc(C2(CNC(=O)c3ccnc(N(C)C)c3)CCOCC2)c1,2.85

row,Compound,cytotoxicity at 10 µM [%]
1,Cc1nn(C)cc1S(=O)(=O)NCC(c1ccccc1Cl)N1CCCC1 (stereo not given),-1.29
2,O=C(c1cncnc1)N1CCCC(c2nccs2)C1 (stereo not given),6.55
3,Cc1cc(C)n(C2CCN(Cc3nc4ccccc4n3C)CC2)n1,1.64
4,O=C(NCc1ccccn1)c1cncc(C2CCCN2)n1 (stereo not given),3.6
5,O=C(c1cc[nH]n1)N1CCCC1c1ccccn1 (stereo not given),-22.5
6,O=S(=O)(c1ccc(F)cc1)N1CCCC(c2nccs2)C1 (stereo not given),-6.74
7,CN1CCc2nc(C3CCCCN3Cc3ccccc3Cl)ncc2C1 (stereo not given),-27.7
8,Cc1cccc(-c2cccc(CC3(C(=O)O)CCOCC3)c2)c1,-25.7
9,CN1CCC(c2cncc(N(C)C)n2)CC1,-11.5
10,COc1nc(N2CCNCC2)ncc1Br,5.2
11,O=C1NCCCCC1Sc1ccccc1F (stereo not given),9.43
12,CCc1noc(CSc2n[nH]c(-c3ccccn3)n2)n1,5.49
13,O=C(Cn1nnn(-c2cccs2)c1=O)NCC1CCOC1 (stereo not given),-40.4
14,CCS(=O)(=O)CCN1CCN(C2CCC(C(C)C)CC2)CC1 (stereo not given),7.76
15,O=C1CC2(CCSC2)C(=O)N1Cc1coc(-c2ccccc2)n1 (stereo not given),5.57
16,NC(=O)c1ccc(NC(=O)c2ccncc2Cl)cn1,8.29
17,CC(=O)N1CCCC1C(=O)N1CCC(=Cc2cccc(F)c2)CC1 (stereo not given),3.5
18,COc1ccccc1CC1CCN(C(=O)CCc2ccccn2)CC1,-3.2
19,CCOC(C)C(=O)NS(=O)(=O)c1cccc2cc(C)cnc12 (stereo not given),-3.14
20,COc1cc(OC)cc(N2CCC(NCc3cc[nH]n3)C2)c1 (stereo not given),2.55
21,O=C(O)c1cnc2c(cnn2C2CCCC2)c1,-8.23
22,Cc1ccc(C(=O)NC2CCN(Cc3nc(C(C)C)no3)CC2)s1,3.82

row,Compound,cytotoxicity at 10 µM [%]
1,CCN(CC1CCOC1)C(=O)c1ccc(N(C)C)cc1F (stereo not given),3.54
2,CCCNC(=O)Cc1c(C)nc2c(c1C)c(=O)[nH]n2C,11.4
3,COc1ccc(F)cc1CSCC(=O)N(C)CCC#N,-2.32
4,COc1ccccc1S(=O)(=O)CCOC(C)C,6.24
5,CCOCCNC(=O)c1ccn(S(=O)(=O)c2ccc(C)cc2)c1,-3.18
6,O=C(C(C1CC1)C1CC1)N1CCC(n2ccnn2)CC1,-45.7
7,NC(=O)Nc1cccc(C(=O)N(Cc2ccc(F)cc2)C2CC2)c1,-10.1
8,CCOC(C(=O)N1CCn2c(nnc2C(C)C)C1)c1ccccc1 (stereo not given),3.84
9,O=S(=O)(NC1CC1)c1cccc(Br)c1,-3.52
10,CCC(C)N(C)S(=O)(=O)c1ccc(CCNC(C)=O)s1 (stereo not given),-3.45
11,CN(C)C(C)(C)CNC(=O)C(C)(C)c1ccccc1F,-11.2
12,Cc1cccc(C(=O)N2C[C@@H]3OCCN(CCN4CCCC4)[C@@H]3C2)n1,-65
13,CC1=N[C@@]2(CC[C@@H]3CN(C(=O)NCCc4ccccc4)C[C@@H]32)C(=O)N1,-75.4
14,CS(=O)(=O)NC[C@]12COC[C@H]1CN(C(=O)C1CCCCC1)C2,3.34
15,O=C(NCC1CC1)C1=NOC2(CCN(S(=O)(=O)c3cccs3)C2)C1 (stereo not given),0.693
16,CCCOc1cccc(-c2nc3c([nH]2)CCNC3)c1,-3.38
17,COc1ccc2c(c1)C(C(=O)N(C)CCn1ccnc1C)CC(=O)N2 (stereo not given),-44.8
18,CCSCC(C)NCc1cc(-c2ccco2)on1 (stereo not given),1.29
19,Cc1cc(C)cc(C(C(=O)O)N(C)CCCN2CCOCC2)c1 (stereo not given),6.03
20,O=C(C1COc2ccccc2O1)N1Cc2cnn(CCO)c2C1 (stereo not given),-3.12
21,CSc1cccc(NC(=O)N2CCCC(CNC(=O)c3ccco3)C2)c1 (stereo not given),-2.4
22,Cc1ccc(-c2ccnc(N[C@H]3COC[C@@H]3N3CCCCC3)n2)c(C)n1,3.46

row,Compound,cytotoxicity at 10 µM [%]
1,C[C@@H]1CN(C(=O)CCc2nncn2C)C[C@@]1(O)C1CCC1,-4.97
2,CN(C)CCN(C)C[C@@H]1CN(Cc2cccc(O)c2)C[C@@H]1CO,0.972
3,COCCn1ccnc1C1CCN(C(=O)C(O)c2ccc(F)cc2)CC1 (stereo not given),1.73
4,Cc1[nH]c(-c2ccccc2)nc1C(=O)N1CCc2[nH]cnc2C1C(=O)O (stereo not given),2.43
5,O=C1OC2(CCNCC2)CN1CC(=O)N1CCC1c1cccs1 (stereo not given),4.35
6,COCCN(C/C=C/c1ccccc1)Cc1ncc[nH]1,7.8
7,Oc1cc(CNCCN2CCCCC2)nc2c(F)cccc12,-1.16
8,Cc1ccc2nc(-c3cnc(N)nc3)cc(C(=O)N(C)C)c2c1,14
9,O=C(NCc1nnc2n1CCC2)c1cn(-c2ccccc2)nn1,-2.4
10,CC(C)[C@@H]1CN(Cc2cnc(C3CCCCC3)nc2)C[C@H]1C(=O)O,-6.46
11,COc1cccc(OCC2CCCN(C(=O)c3ncc(F)cc3F)C2)c1 (stereo not given),6.35
12,CCc1noc(CN(CC)C(=O)CC2C(=O)NCCN2CC(C)(C)C)n1 (stereo not given),1.83
13,CN1CCN(CCCNS(=O)(=O)Cc2ccccc2F)CC1,-11.1
14,COC[C@@]12CC[C@@H](N3CCOCC3)C[C@H]1CCN(c1ncccc1Cl)C2,-13.2
15,Cc1nc(N2CCN(C)CC2)ncc1C(=O)N1CCC(O)(CO)CC1,-0.395
16,Cc1cc(N2CCC3(CCC(=O)N(CC4CC4)C3)CC2)nc(N)n1,6.92
17,Cn1cc(C(=O)Nc2cc(F)ccc2OCC2CCCO2)ccc1=O (stereo not given),-7.09
18,Cc1nn(C)c(C)c1C(=O)NCc1ccnc(OCC(F)(F)F)c1,-10.7
19,CCOc1ccc(NC(=O)NCc2cccnc2OCC)cc1,-8.67
20,O=C(c1ccc2cc[nH]c2c1)N1CCCN(Cc2cscn2)CC1,-31.7
21,Cc1noc(C)c1C(=O)NCC(C)N1CCc2ccccc21 (stereo not given),-17.2
22,CCn1cc(C(=O)N2CCCC(c3noc(C)n3)C2)cn1 (stereo not given),2.17

row,Compound,cytotoxicity at 10 µM [%]
1,CCn1cc(CN2CCCN(C(=O)c3ccccc3OC)CC2)cn1,-11.4
2,Cn1cnnc1C1CCCN(C(=O)c2ccccn2)C1 (stereo not given),-8.31
3,CCn1cc(CN2CCCN(C(=O)c3cccn3C)CC2)cn1,-5.85
4,CC(C)(CO)NCc1ccc(OCc2ccc3c(c2)OCCO3)cc1,4.12
5,O=C(C1CC1)N1CCC2(CCCN2Cc2ccc(F)cc2)CC1,3.35
6,CCC(=O)N1CCC2(CC1)C(=O)N(C)CCN2Cc1csc(C)n1,5.59
7,Cn1cc(CN2CCC3(CC2)CC(Nc2nccs2)CO3)cn1 (stereo not given),-79.6
8,CN(C)C[C@H]1OC[C@@H]2CCN(C(=O)Cc3cccs3)C[C@@H]21,7.13
9,COc1cc(N2CCC3(CCCN3Cc3cnn(C)c3)CC2)ncn1,6.5
10,CC(C)CN1CC[C@@H]2[C@@H]1CCN2S(=O)(=O)c1cn(C)cn1,7.86
11,CCc1ncnc2c1CCN(Cc1cccs1)CC2,4.98
12,O=C(C1CCOCC1)N1C[C@H]2CCC[C@@]2(COc2ccccn2)C1,-0.587
13,CCN1C[C@H]2C3(CCN(S(=O)(=O)CC)CC3)CC[C@@]2(C(=O)N(C)C)C1,2.84
14,O=C(c1cnccn1)N1CCOC2(CCN(Cc3ccsc3)CC2)C1,-4.45
15,CNC(=O)CN1CCO[C@H]2CN(CC3CCOCC3)C[C@H]21,12.5
16,Cc1ccc(CN2CCc3ncnc(-c4ccc(F)cc4)c3CC2)o1,-9.49
17,CO[C@@H]1CCN(S(=O)(=O)c2cccs2)[C@H]1Cc1cccnc1,-80.3
18,Cc1ccc(Cc2cnc(C3CCNCC3)cn2)cc1,-31.2
19,O=C(NCCn1nc(C2CCNC2)c2cccnc21)C1CCC1 (stereo not given),-7.87
20,O=C(NC1CC1)N1CCCC2(CCCCN2)C1 (stereo not given),8.77
21,CC(C)COC[C@@H]1CC[C@H]2[C@H](CCN2C(=O)c2ccncc2F)O1,-0.58
22,O=C(CC1[C@H]2CN(c3ncccn3)C[C@@H]12)Nc1cccnc1 (stereo not given in full),-1.55
